A short description of series [1]: 1-Octanol/phosphate buffered-saline distribution coefficient, logD of compound at pH 7.4 measured after 4 hrs by LC-MS analysis. The series is classed as physicochemical. A digest of the protocol: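 PBS pH 7.4 and 1-octanol, each pre-saturated with the other. 10 mM DMSO stock, dispensed with an internal reference compound in triplicate and dried. Residue shaken in octanol plus buffer for at least 4 h, then centrifuged to separate phases. Both phases quantified by LC-MS/MS. Log D taken from the phase peak-area ratio, normalised to internal standard.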

Series [2] in a line: Apparent permeability across apical to basolateral membrane in MDCKII-LE cells measured after 120 mins by RapidFire-MS analysis. The series is classed as ADME, cell-based, Canis lupus familiaris. Particulars: dog, MDCK. Put shortly:
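MDCK-LE (low efflux) cells seeded at about 265,000 cells/cm² on Transwells and cultured 4 days. Apical-to-basal transport run in triplicate at 10 μM in HBSS/10 mM HEPES pH 7.4 with 0.02% BSA, 120 min at 37 °C without shaking. Bestatin used as integrity marker. Donor and acceptor quantified by MS against glyburide internal standard. Papp and % recovery calculated.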

A short description of series [3]: Aqueous solubility of the compound at pH 6.8. Conditions: buffer. The series is classed as physicochemical. A digest of the protocol:
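Thermodynamic (equilibrium) solubility. 10 mM DMSO stock dried down, then pH 6.8 phosphate buffer added to a target of 1 mM. Shaken at 1350 rpm at ambient temperature for 16–24 h. Supernatant centrifuged twice, diluted 200-fold and quantified by RapidFire-MS/MS against a 4-point calibration curve.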

A short description of series [4]: Clearance in Sprague-Dawley rat liver microsomes measured up to 30 mins in presence of NADPH by HPLC-MS/MS analysis. Format: ADME, Microsome. Particulars: read-out: CLH.
Series [5] in a line: Clearance in human liver microsomes measured up to 30 mins in presence of NADPH by HPLC-MS/MS analysis. Conditions: read-out: CLH. The series is classed as ADME, Microsome. A digest of the protocol:
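Human liver microsomes at 1.25 mg/mL protein in phosphate buffer pH 7.4. Test article at 10 μM, shaken at 37 °C. Reaction started with 2 mM NADPH/4 mM MgCl₂. Aliquots taken at 0, 5, 15 and 30 min and quenched with acetonitrile containing glibenclamide. Parent remaining measured by LC-MS/MS. Elimination rate constant converted to in vitro clearance.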
On the technique in general: Liver microsomes are a subcellular fraction often used to study metabolism.

A short description of series [6]: Cmax in Sprague-Dawley rat systemic circulation at 5 mg/kg, po or 0.5 mg/kg, iv measured up to 24 hrs by HPLC-MS/MS analysis. Format: ADME, organism-based. Also on record: dose 5 mg/kg, time <=24. A digest of the protocol:
(§1)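 Rat dosing in PEG300:20% Solutol/PBS (10:25:65). IV into a jugular cannula at 0.5 mg/kg (1 mg/kg for some analogues), 1 mL/kg. PO by gavage at 5 mg/kg from a 0.5 mg/mL solution. Blood drawn via jugular cannula at 5 min (IV only), 15 min, 0.5, 1, 2, 4, 7 and 24 h. Plasma analysed by HPLC-MS/MS. Parameters from noncompartmental analysis.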

Series [7] can be described thus: Cmax in Sprague-Dawley rat hepatic portal vein circulation at 5 mg/kg, po or 0.5 mg/kg, iv measured up to 24 hrs by HPLC-MS/MS analysis. The series is classed as ADME, organism-based. Also on record: dose 5 mg/kg, time <=24.
Series [8] can be described thus: AUC in Sprague-Dawley rat systemic circulation at 5 mg/kg, po or 0.5 mg/kg, iv measured up to 24 hrs by HPLC-MS/MS analysis. The series is classed as ADME, organism-based. Also on record: dose 5 mg/kg, time <=24. Put shortly: as §1
Series [9] is described as follows: AUC in Sprague-Dawley rat hepatic portal vein circulation at 5 mg/kg, po or 0.5 mg/kg, iv measured up to 24 hrs by HPLC-MS/MS analysis. The series is classed as ADME, organism-based. More on the design: dose 5 mg/kg, time <=24.
Series [10] in a line: Clearance in Sprague-Dawley rat at 5 mg/kg, po or 0.5 mg/kg, iv measured up to 24 hrs by HPLC-MS/MS analysis. The series is classed as ADME, organism-based. Particulars: in vivo. Put shortly: as §1
Series [11] is described as follows: Half life in Sprague-Dawley rat at 5 mg/kg, po or 0.5 mg/kg, iv measured up to 24 hrs by HPLC-MS/MS analysis. Format: ADME, organism-based. Particulars: in vivo. Put shortly: as §1
Series [12] can be described thus: Volume of distribution at steady state in Sprague-Dawley rat at 5 mg/kg, po or 0.5 mg/kg, iv measured up to 24 hrs by HPLC-MS/MS analysis. The series is classed as ADME, organism-based. Conditions: in vivo, read-out: Vdss. Put shortly:
as §1

Series [13] is described as follows: Oral bioavailability in Sprague-Dawley rat at 5 mg/kg measured up to 24 hrs by HPLC-MS/MS analysis. Format: ADME, organism-based. Particulars: in vivo. A digest of the protocol:
as §1

Each structure is given as a SMILES string. ≈ marks a conversion by molar mass, not a printed value.

Take `CCCC[C@@H]1NC(=O)[C@H](Cc2ccccc2)N(C)C(=O)CSC[C@H](C(=O)NC)N(C)C(=O)[C@H](CCCC)NC(=O)[C@H](CCCC)N(C)C(=O)[C@H](CCCC)NC1=O`: in series [1], the log distribution coefficient (logD) – broadly, lipophilicity at a set pH, counting ionised and neutral species – at 4 h came out at 4.1. The Papp A→B (in general, the apparent permeability from the apical to the basolateral side of a cell layer) at 2 h in series [2] turned out to be 80 nm/s. The solubility – broadly, how much of the substance goes into solution per volume – in [3] turned out to be 12 µM (≈ 9.79 µg/mL). The microsomal CLint in series [4] and in [5] was not below 350 µL/min/mg in each case. The Cmax (commonly the highest concentration seen after dosing) was determined as 0.114 µM in series [6] and 0.14 µM in series [7]. The AUC (usually concentration integrated over time) at 24 h is 258 nM·h in series [8] and 173 nM·h in [9]. Moreover, the clearance in series [10] came out at 5.16 L/h/kg. Moreover, in [11], the half-life (usually how long it takes for the measured level to halve) is 0.9 h. Also, in [12], the Vd worked out at 2.1 L/kg. The bioavailability (in general, dose-corrected exposure relative to a reference, in per cent) in series [13] stood at 20%.

In series [1], `CCCC[C@@H]1NC(=O)[C@H](Cc2ccccc2)NC(=O)CSC[C@H](C(=O)NC)NC(=O)[C@H](CCCC)N(C)C(=O)[C@H](CCCC)NC(=O)[C@H](CCCC)N(C)C1=O` had a logD at 4 h of 4.6. Also, in series [2], the Papp A→B at 2 h came to 39 nm/s. Moreover, in [3], the solubility is 5 µM (≈ 4.01 µg/mL). Also, the microsomal CLint in series [4] and in series [5] was not below 350 µL/min/mg in each case. The Cmax in [6] came to 1.03 µM; in [7], 0.819 µM. Also, the AUC at 24 h in [8] was determined as 2290 nM·h; in [9], 1860 nM·h. In [10], this molecule showed a clearance of 0.534 L/h/kg. In series [11], this molecule gave a half-life of 3.8 h. Moreover, in [12], the Vd is 1 L/kg. Besides, in series [13], the bioavailability amounted to 19%.

The record behind these values is ChEMBL document CHEMBL4808165, “Design of Thioether Cyclic Peptide Scaffolds with Passive Permeability and Oral Exposure” (J Med Chem, 2021).
